Assays:
[1] = target: T1, ATP-dependent translocase ABCB1 (Homo sapiens, UniProt P08183); assay: Inhibition of human multidrug resistant gene Pgp expressed in MDCK2 cells assessed as calcein-AM accumulation at 10 uM after 40 mins; format: cell-based; set-up: scale not given: the % may be the effect or the level left; settings: mdck-ii
[2] = target: T2, Broad substrate specificity ATP-binding cassette transporter ABCG2 (Homo sapiens, UniProt Q9UNQ0); assay: Inhibition of human BCRP mediated mitoxantrone accumulation in mitoxantrone resistant MCF7 cells at 5 uM by flow cytometry; format: cell-based; set-up: scale not given: the % may be the effect or the level left; settings: mcf7, 5 µM
T2 sequence (Q9UNQ0 whole entry): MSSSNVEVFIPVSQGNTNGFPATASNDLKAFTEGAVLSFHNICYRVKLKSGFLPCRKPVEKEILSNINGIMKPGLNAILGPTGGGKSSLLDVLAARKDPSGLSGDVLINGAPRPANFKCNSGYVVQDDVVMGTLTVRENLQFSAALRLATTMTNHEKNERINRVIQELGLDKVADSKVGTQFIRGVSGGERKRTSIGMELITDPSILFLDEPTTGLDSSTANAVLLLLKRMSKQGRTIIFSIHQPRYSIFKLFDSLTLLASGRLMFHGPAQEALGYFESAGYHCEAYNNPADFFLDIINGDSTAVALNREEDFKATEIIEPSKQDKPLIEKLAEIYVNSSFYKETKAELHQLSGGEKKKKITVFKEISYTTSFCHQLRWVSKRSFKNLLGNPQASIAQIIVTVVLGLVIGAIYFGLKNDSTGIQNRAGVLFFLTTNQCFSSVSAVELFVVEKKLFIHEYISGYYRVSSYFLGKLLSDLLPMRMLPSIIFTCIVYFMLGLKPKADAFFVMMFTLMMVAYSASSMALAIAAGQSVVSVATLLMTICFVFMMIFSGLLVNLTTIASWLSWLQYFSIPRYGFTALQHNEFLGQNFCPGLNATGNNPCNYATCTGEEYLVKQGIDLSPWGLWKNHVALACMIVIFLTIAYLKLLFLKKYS
Summary of the method: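 MCF-7/MX cells (selected in 250 nM mitoxantrone) trypsinized and resuspended at ~10^6 cells/ml in serum-free RPMI. Preincubated 15 min at 37 °C with compound (5 uM final) or vehicle (0.5% DMSO), then mitoxantrone 3 uM final added for 30 min. Stopped with ice-cold PBS and washed. Read by flow cytometry (488 nm excitation, 670 nm bandpass) as % area right of a marker set on MCF-7/WT autofluorescence (<5%). n = 4; FTC 10 uM as positive control.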

[3] = target: T1, ATP-dependent translocase ABCB1; assay: Inhibition of human multidrug resistant gene Pgp expressed in MDCK2 cells assessed as calcein-AM accumulation at 1 uM; format: cell-based; settings: mdck-ii
Summary of the method: (§1)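 MDCKII/WT or human MDR1-transfected MDCKII/MDR1 cells (passages 8-17) seeded at 5.0 x 10^4 cells/well and cultured 24 h. Washed, then preincubated 30 min at 37 °C with compound in DMSO-HBSS (≤1% DMSO). Calcein-AM added to 2 uM final, and fluorescence (ex 485/em 535 nm) read every 10 min over 40 min. Accumulation taken at 40 min relative to untreated MDCKII/MDR1, or scaled to the WT-minus-MDR1 fluorescence difference.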

MCF7 [4] = assay: Antiproliferative activity against adriamycin resistant human MCF7 cells after 72 hrs by MTT assay; format: functional, cell-based; settings: MCF7, 72 h
Summary of the method: (§2)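 MCF-7/WT and MCF-7/Adr cells (Adr line kept in medium with 10 uM doxorubicin; RPMI 1640, 10% FBS) exposed to compound for 72 h. MTT then added for 3 h, cells washed with PBS, and formazan dissolved in DMSO. Absorbance read at 590 nm, 3 determinations per concentration, IC50 derived from the concentration-response curve.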

[5] = target: T1, ATP-dependent translocase ABCB1; assay: Inhibition of human wild type gene Pgp expressed in MDCK2 cells assessed as calcein-AM accumulation at 1 uM; format: cell-based; settings: mdck-ii; summary of the method: as §1
MCF7 [6] = assay: Antiproliferative activity against wild type human MCF7 cells after 72 hrs by MTT assay; format: functional, cell-based; settings: MCF7, 72 h; summary of the method: as §2
P-gp (ABCB1), wild type = P-gp (ABCB1), wild type (Homo sapiens, UniProt P08183); assay: Inhibition of human wild type Pgp expressed in MDCK2 cells assessed as calcein-AM accumulation at 50 uM after 40 mins; format: cell-based, MDCK-II; settings: MDCK2 cells expressing human wild type Pgp, probe calcein-AM; summary of the method: as §1
Sequence of P-gp (ABCB1), wild type (P08183 whole entry): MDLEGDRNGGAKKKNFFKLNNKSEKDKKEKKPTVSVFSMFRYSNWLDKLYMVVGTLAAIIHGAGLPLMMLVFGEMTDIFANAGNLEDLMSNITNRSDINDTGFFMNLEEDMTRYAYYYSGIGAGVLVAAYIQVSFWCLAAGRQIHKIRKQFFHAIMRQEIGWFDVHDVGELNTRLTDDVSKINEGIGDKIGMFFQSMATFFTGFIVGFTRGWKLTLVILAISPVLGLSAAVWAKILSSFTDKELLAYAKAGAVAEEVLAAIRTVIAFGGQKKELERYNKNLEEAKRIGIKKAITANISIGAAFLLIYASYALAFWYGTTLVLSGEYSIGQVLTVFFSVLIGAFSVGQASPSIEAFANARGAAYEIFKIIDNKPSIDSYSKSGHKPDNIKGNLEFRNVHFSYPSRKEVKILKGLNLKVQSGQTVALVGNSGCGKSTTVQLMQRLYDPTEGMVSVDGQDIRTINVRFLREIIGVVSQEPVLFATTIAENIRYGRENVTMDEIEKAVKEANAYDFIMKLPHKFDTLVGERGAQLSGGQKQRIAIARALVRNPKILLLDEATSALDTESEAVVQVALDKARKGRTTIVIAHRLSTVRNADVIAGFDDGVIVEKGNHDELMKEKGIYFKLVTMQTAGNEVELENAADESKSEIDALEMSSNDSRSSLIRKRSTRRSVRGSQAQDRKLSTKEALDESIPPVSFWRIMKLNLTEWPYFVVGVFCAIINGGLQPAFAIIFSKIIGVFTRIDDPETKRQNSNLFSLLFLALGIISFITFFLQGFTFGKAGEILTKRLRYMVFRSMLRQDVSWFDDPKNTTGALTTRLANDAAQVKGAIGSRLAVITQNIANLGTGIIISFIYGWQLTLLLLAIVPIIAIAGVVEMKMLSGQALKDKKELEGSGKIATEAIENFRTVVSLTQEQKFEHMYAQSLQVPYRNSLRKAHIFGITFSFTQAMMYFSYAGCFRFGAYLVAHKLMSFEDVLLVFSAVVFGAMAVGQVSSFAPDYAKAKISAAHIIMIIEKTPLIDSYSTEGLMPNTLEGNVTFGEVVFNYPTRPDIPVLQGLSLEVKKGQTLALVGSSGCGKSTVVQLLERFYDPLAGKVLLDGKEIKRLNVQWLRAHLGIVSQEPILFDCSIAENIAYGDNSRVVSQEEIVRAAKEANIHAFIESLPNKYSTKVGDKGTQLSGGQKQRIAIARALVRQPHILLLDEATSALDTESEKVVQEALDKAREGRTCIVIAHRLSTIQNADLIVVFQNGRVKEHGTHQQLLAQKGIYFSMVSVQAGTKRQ

[7] = target: T2, Broad substrate specificity ATP-binding cassette transporter ABCG2; assay: Inhibition of human BCRP mediated mitoxantrone accumulation in mitoxantrone resistant MCF7 cells at 10 uM by flow cytometry; format: cell-based; set-up: scale not given: the % may be the effect or the level left; settings: mcf7, 10 µM
Summary of the method: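 MCF-7/MX cells are maintained in 250 nM mitoxantrone, then trypsinized, washed in ice-cold PBS and resuspended in serum-free RPMI 1640. They are pre-incubated 15 min at 37 °C with compound or vehicle (0.5% v/v DMSO), then exposed to mitoxantrone (3 uM final) for 30 min. Uptake is stopped with ice-cold PBS and cells are washed. Flow cytometry uses 488 nm excitation and a 670 nm filter. The read-out is % area beyond a marker set on MCF-7/WT autofluorescence (<5%).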

[8] = target: T2, Broad substrate specificity ATP-binding cassette transporter ABCG2; assay: Inhibition of human BCRP mediated mitoxantrone accumulation in wild type MCF7 cells at 5 uM by flow cytometry; format: cell-based; set-up: scale not given: the % may be the effect or the level left; settings: mcf7, 5 µM

T1 sequence (P08183 whole entry): as above

SMILES | Activity [1] [%] | also measured
COc1ccc(C(=O)/C=C/c2ccc(Cl)cc2)c(OC)c1 | 101 | Activity [2]: 348.6%
COc1ccc(C(=O)/C=C/c2ccc(N3CCN(C)CC3)cc2)c(OC)c1 | 159 | –
COc1ccc(/C=C/C(=O)c2ccc(OC)cc2OC)c(OC)c1 | 172 | –
CCN1CCC(c2cc(C(=O)/C=C/c3ccc(N4CCN(C)CC4)cc3)c(OC)cc2OC)CC1 | 120 | –
COc1cc(OC)c(C2CCN(C)CC2)cc1C(=O)/C=C/c1ccc(N2CCN(C)CC2)cc1 | 102 | –
COc1cc(OC)c(C2CCN(C)CC2)cc1C(=O)/C=C/c1ccccn1 | 164 | –
CCN1CCC(c2cc(C(=O)/C=C/c3ccccc3)c(OC)cc2OC)CC1 | 256 | Activity [3]: Active; IC50 (MCF7 [4]): 6.1 µM; Activity [5]: Active; IC50 (MCF7 [6]): 4.8 µM
COc1ccc(/C=C/C(=O)c2ccc(N3CCCCC3)cc2)c(OC)c1 | 178 | –
O=C(/C=C/c1ccc(Cl)cc1)c1ccc(N2CCCCC2)cc1 | 103 | –
CCN1CCC(c2cc(C(=O)/C=C/c3ccccc3Cl)c(OC)cc2OC)CC1 | 280 | inhibition at 40 min, 50 µM (P-gp (ABCB1), wild type): > 100%; Activity [3]: Active; IC50 (MCF7 [4]): 3.6 µM; Activity [5]: Active; IC50 (MCF7 [6]): 2.6 µM
COc1ccc2c3c([nH]c2c1)[C@H](C=C(C)C)N1C(=O)[C@@H]2CCCN2C(=O)[C@@H]1C3 [FUMITREMORGIN] | – | Activity [7]: 274.5%
O=C(/C=C/c1ccccc1)c1ccc(N2CCCCC2)cc1 | 112 | –
COc1cc(OC)c(N2CCN(C)CC2)cc1C(=O)/C=C/c1ccccc1 | 176 | –
O=C(/C=C/c1ccccc1Cl)c1ccc(N2CCNCC2)cc1 | 139 | –
CCN1CCC(c2cc(C(=O)/C=C/c3ccncc3)c(OC)cc2OC)CC1 | 151 | –
COc1ccc(C2CCN(C)CC2)cc1C(=O)/C=C/c1ccccc1 | 178 | –
O=C(/C=C/c1ccc(Cl)cc1)c1ccc(N2CCNCC2)cc1 | 135 | –
COc1cc(OC)c(C2CCN(C)CC2)cc1C(=O)/C=C/c1cccnc1 | 170 | –
COc1cc(OC)c(C2CCN(C)CC2)c(O)c1C(=O)/C=C/c1ccc(N2CCN(C)CC2)cc1 | 118 | –
COc1cc(OC)c(N2CCN(C)CC2)cc1C(=O)/C=C/c1ccc(N2CCN(C)CC2)cc1 | 107 | –
CCN1CCC(c2cc(C(=O)/C=C/c3ccc(Cl)cc3)c(OC)cc2OC)CC1 | 247 | –
COc1cc(OC)c(C2CCN(C)CC2)cc1C(=O)/C=C/c1ccncc1 | 117 | –
COc1ccc(/C=C/C(=O)c2ccc(N3CCNCC3)cc2)c(OC)c1 | 216 | Activity [3]: Active; IC50 (MCF7 [4]): 21.5 µM; Activity [5]: Active; Activity [2]: 188.4%
COc1cc(OC)c(N2CCN(C)CC2)cc1C(=O)/C=C/c1ccccc1Cl | 222 | –
COc1ccc(C(=O)/C=C/c2ccc(C(F)(F)F)cc2)c(OC)c1 | 103 | –
COc1ccc(/C=C/C(=O)c2ccc(OC)c(OC)c2OC)c(OC)c1 | 174 | –
O=C1c2c(O)ccc(O)c2C(=O)c2c(NCCNCCO)ccc(NCCNCCO)c21 [MITOXANTRONE] | – | Activity [8]: 439.2%

Source: ChEMBL document CHEMBL1143908, “Functionalized chalcones as selective inhibitors of P-glycoprotein and breast cancer resistance protein” (Bioorg Med Chem, 2008)
